The text below walks through data of ChEMBL document CHEMBL4145532, “Design and synthesis of new potent N,N-bis(arylalkyl)piperazine derivatives as multidrug resistance (MDR) reversing agents” (Eur J Med Chem, 2018).

The source made the active and inactive calls. No cut-off for these calls is given here. A value given as a limit tells only on which side of the number the result lay.

Data set [1] in a line: Half life in Sprague-Dawley rat plasma up to 1 uM by LC-MS/MS analysis. In kind it is ADME, cell-free. A digest of the protocol:
(§1)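 Analyte at 1 μM was placed in PBS, pooled human plasma (healthy male volunteers) or Sprague-Dawley male rat plasma. Samples were incubated at 37 °C for 0, 30, 60 and 120 min in triplicate. Internal standard was added, samples were centrifuged, and supernatants were dried and redissolved in 10 mM formic acid water:acetonitrile 80:20. Quantitation was by LC-MS/MS, positive ESI, MRM. Plasma hydrolytic activity was checked with ketoprofen ethyl ester or enalapril.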

The species named for data set [2] is Homo sapiens. Briefly: Inhibition of P-gp in human K562/Dox cells assessed as reduction in Rh-123 efflux by measuring mean fluorescence intensity at 1 uM preincubated for 15 mins followed by Rh-123 addition for 30 mins and subsequent replacement in Rh-123 free medium measured after 30 mins by FACS analysis. Format: cell-based. The procedure, abridged: (§2)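 K562/DOX cells pretreated with modulator (1.0 μM) 15 min before loading with 5.0 μM rhodamine 123 for 30 min at 37 °C, 5% CO2. Washed, then held in Rhd 123-free medium with or without modulator for 30 or 60 min. Cells washed in ice-cold PBS and analysed by flow cytometry (≥20,000 gated events). MFI ratio = median fluorescence of treated/untreated control. Mean ± SE, three independent experiments.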

Data set [3] relates to K562. Briefly: Cytotoxicity against human K562 cells at 0.1 to 3 uM after 72 hrs by MTT assay. Format: cell-based. Conditions: k562, 72 h. The procedure, abridged: (§3)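 Compounds were given alone at 0.1, 1.0 and 3.0 μM to parental K562 and to P-gp-overexpressing K562/DOX cells. Exponential-phase cells were seeded at 10^4 cells/well and kept 72 h at 37 °C in 5% CO2. MTT was then added for 3 h, formazan was dissolved in acidified isopropanol, and absorbance was read at 570 nm.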
Background: Tetrazolium dyes change colour on reduction, which living cells bring about.

The species named for data set [4] is Homo sapiens. As to the kind of experiment: Inhibition of P-gp in human K562/Dox cells assessed as potentiation of doxorubicin-induced cytotoxicity by measuring ratio of doxorubicin IC50 to doxorubicin IC50 in presence of test compound at 3 uM after 72 hrs by MTT assay. In kind it is cell-based. The procedure, abridged:
(§4)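 K562/DOX cells were exposed 72 h to doxorubicin (0.0001–100 μM) with or without modulator at 0.1, 1.0 or 3.0 μM, then read by MTT at 570 nm. Reversal fold is doxorubicin IC50 without modulator divided by IC50 with modulator. Quadruplicate cultures, at least three determinations.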

Data set [5] relates to K562. Briefly: Potentiation of doxorubicin-induced cytotoxicity against human K562 cells at 1 uM after 72 hrs by MTT assay. In kind it is functional, cell-based. A digest of the protocol: (§5)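 Doxorubicin (0.0001–100 μM) was tested alone or combined with modulator at 0.1, 1.0 or 3.0 μM on K562/DOX or parental K562 cells, seeded at 10^4 cells/well. Plates ran 72 h at 37 °C in 5% CO2, followed by 3 h MTT, acidified isopropanol and A570. Doxorubicin IC50 was taken as mean ± SE of at least three determinations with quadruplicate cultures.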

The species entered for data set [6] is Homo sapiens. As to the kind of experiment: Inhibition of P-gp in human K562/Dox cells assessed as potentiation of doxorubicin-induced cytotoxicity by measuring ratio of doxorubicin IC50 to doxorubicin IC50 in presence of test compound at 0.1 uM after 72 hrs by MTT assay. Format: cell-based. The procedure, abridged: as §4
The species entered for data set [7] is Homo sapiens. As to the kind of experiment: (§6) Inhibition of P-gp in human K562/Dox cells assessed as potentiation of doxorubicin-induced cytotoxicity after 72 hrs by MTT assay. In kind it is cell-based. A digest of the protocol:
as §5

The test system of data set [8] is K562. Briefly: Induction of Rh-123 accumulation in human K562 cells at 1 uM preincubated for 15 mins followed by Rh-123 addition and measured after 30 mins by FACS analysis. Format: functional, cell-based. The procedure, abridged: (§7)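 Cells (K562/DOX or parental K562) got modulator at 1.0 μM, with 15 min pre-exposure, then were loaded with 5.0 μM rhodamine-123 for 30 min at 37 °C in 5% CO2. After washing, cells sat in Rh-123-free medium with or without modulator for 30 or 60 min efflux. Cells were washed in ice-cold PBS and read by flow cytometry (≥20,000 gated events). MFI ratio is median fluorescence of treated over untreated control.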

Data set [9] is filed under the species Homo sapiens. Briefly: Inhibition of P-gp in human K562/Dox cells assessed as reduction in Rh-123 efflux by measuring mean fluorescence intensity at 1 uM preincubated for 15 mins followed by Rh-123 addition for 30 mins and subsequent replacement in Rh-123 free medium measured after 60 mins by FACS analysis. Format: cell-based. A digest of the protocol: as §2

Data set [10] is filed under the species Homo sapiens. Briefly: Inhibition of P-gp in human K562/Dox cells assessed as increase in Rh-123 accumulation at 1 uM preincubated for 15 mins followed by Rh-123 addition measured after 30 to 60 mins by FACS analysis. In kind it is cell-based. The procedure, abridged:
as §7
In general terms: Flow cytometry measures light scatter and fluorescence of single cells or particles in a stream.

Data set [11] is described as follows: Half life in human plasma up to 1 uM by LC-MS/MS analysis. Format: ADME, cell-free. A digest of the protocol: as §1
Data set [12] can be described thus: Half life in PBS up to 1 uM by LC-MS/MS analysis. In kind it is physicochemical. A digest of the protocol:
as §1

Data set [13] has as its system K562. As to the kind of experiment: Inhibition of Rh-123 efflux in human K562 cells at 1 uM preincubated for 15 mins followed by Rh-123 addition for 30 mins and subsequent replacement in Rh-123 free medium measured after 30 to 60 mins by FACS analysis. In kind it is functional, cell-based. A digest of the protocol:
as §7

A short description of data set [14]: Cytotoxicity against human K562/Dox cells at 0.1 to 3 uM after 72 hrs by MTT assay. Format: cell-based. A digest of the protocol:
as §3

In data set [15] the test system is K562. Briefly: Potentiation of doxorubicin-induced cytotoxicity against human K562 cells at 0.1 to 3 uM after 72 hrs by MTT assay. In kind it is functional, cell-based. A digest of the protocol:
as §5

For data set [16], the species on record is Homo sapiens. As to the kind of experiment: Inhibition of P-gp in human K562/Dox cells assessed as potentiation of doxorubicin-induced cytotoxicity by measuring ratio of doxorubicin IC50 to doxorubicin IC50 in presence of test compound at 1 uM after 72 hrs by MTT assay. Format: cell-based. The procedure, abridged:
as §4

The species entered for data set [17] is Homo sapiens. As to the kind of experiment: Inhibition of P-gp in human K562/Dox cells assessed as reduction in Rh-123 efflux by measuring increase in mean fluorescence intensity at 1 uM preincubated for 15 mins followed by Rh-123 addition for 30 mins and subsequent replacement in Rh-123 free medium measured after 60 mins by FACS analysis relative to control. In kind it is cell-based. The procedure, abridged: as §7

For data set [18], the species on record is Homo sapiens. Briefly: Inhibition of P-gp in human K562/Dox cells assessed as reduction in Rh-123 efflux by measuring increase in mean fluorescence intensity at 1 uM preincubated for 15 mins followed by Rh-123 addition for 30 mins and subsequent replacement in Rh-123 free medium measured after 30 mins by FACS analysis relative to control. Format: cell-based. The procedure, abridged: as §7

A short description of data set [19]: as §6. In kind it is cell-based. Particulars: K562, 72 h. A digest of the protocol: as §5
A short description of data set [20]: Cytotoxicity against human K562/Dox cells at 3 uM after 72 hrs by MTT assay relative to control. In kind it is cell-based. A digest of the protocol: as §3

The term half-life denotes the time in which the quantity being followed falls by half. With `CCOC(=O)[C@H](CCc1ccccc1)N[C@@H](C)C(=O)N1CCC[C@H]1C(=O)O`, in data set [1], the half-life turned out to be 0.417 h.

As to `COc1cc(/C=C/CN2CCN(Cc3c4ccccc4cc4ccccc34)CC2)cc(OC)c1OC`, the Flu intensity in the data set filed under Homo sapiens [2] is 7.5; in the data set filed under Homo sapiens [9], 2.4. Moreover, the Activity entry (with K562 [3]; in data set [14]) was “Non-Toxic” throughout. Further, the Ratio IC50 in the data set listed under Homo sapiens [4] came out at 22; in the data set filed under Homo sapiens [6] it was 1.7; in the data set filed under Homo sapiens [16] it was 8.8. The result in the data set on K562 [5], in the data set with K562 [8] and in the data set with K562 [15] was inactive. In addition, the half-life in data set [1], in data set [11] and in data set [12] was > 4 h in each case. Besides, the inhibition entry in the data set filed under Homo sapiens [7] was “Dose-dependent effect”. For the same compound, in the data set filed under Homo sapiens [10], the “P-gp inhibition activity call (increase in Rh-123 accumulation)” value is “Active”. For the same compound, in the data set with K562 [13], the inhibition result was “inactive”.

In turn, `CCOC(=O)C(C)c1cccc(C(=O)c2ccccc2)c1` (stereo not drawn) gave a half-life in data set [11] of 1.83 h.

Usually EC50 stands for the midpoint of the concentration-response curve. With `COc1ccc(C(CCCN2CCN(Cc3cc(OC)c(OC)c(OC)c3)CC2)c2ccc(OC)cc2)cc1`, the Flu intensity in the data set listed under Homo sapiens [2] was found to be 30; in the data set filed under Homo sapiens [9], 11.1. The Activity entry is given as “Non-Toxic” with K562 [3] and “<= 30%” in data set [20]. Moreover, the Ratio IC50 in the data set filed under Homo sapiens [4] turned out to be 73.3; in the data set filed under Homo sapiens [6], 1.2; in the data set filed under Homo sapiens [16], 10.5. Further, the outcome in the data set on K562 [5], with K562 [8] and in the data set on K562 [15] was inactive. Besides, the fold change (FC) in the data set filed under Homo sapiens [17] stood at 10; in the data set filed under Homo sapiens [18], 30. Moreover, the half-life in [1], in [11] and in data set [12] was > 4 h each time. For the same compound, in data set [19], the concentration giving a half-maximal response (EC50) came to 1.9 µM. The inhibition result in the data set listed under Homo sapiens [7] is “Dose-dependent effect”. In addition, the “P-gp inhibition activity call (increase in Rh-123 accumulation)” value in the data set filed under Homo sapiens [10] was “Active”. Moreover, the inhibition entry in the data set on K562 [13] is “inactive”.

Consider `COc1ccc(C(CCCN2CCN(C/C=C/c3cc(OC)c(OC)c(OC)c3)CC2)c2ccc(OC)cc2)cc1`, for which the Flu intensity stood at 108 in the data set listed under Homo sapiens [2] and 49.9 in the data set listed under Homo sapiens [9]. The Activity entry (in the data set with K562 [3]; in data set [14]) was “Non-Toxic” throughout. For the same compound, the Ratio IC50 in the data set filed under Homo sapiens [4] was found to be 44; in the data set filed under Homo sapiens [6], 1.9; in the data set listed under Homo sapiens [16] it was 12.9. In addition, the outcome with K562 [5], with K562 [8] and with K562 [15] was inactive. The values for the fold change (FC) in the data set filed under Homo sapiens [17] and in the data set listed under Homo sapiens [18] were 50 and 100, respectively. The half-life in data set [1], in data set [11] and in data set [12] was > 4 h each time. Further, the EC50 in data set [19] was determined as 2.7 µM. The inhibition entry in the data set filed under Homo sapiens [7] was “Dose-dependent effect”. Moreover, the “P-gp inhibition activity call (increase in Rh-123 accumulation)” value in the data set listed under Homo sapiens [10] was “Active”. Also, the inhibition entry in the data set on K562 [13] was “inactive”.

As for `COc1cc2c(cc1OC)CN(CCc1ccc(NC(=O)c3cc(OC)c(OC)cc3NC(=O)c3cnc4ccccc4c3)cc1)CC2`, the Ratio IC50 in the data set listed under Homo sapiens [16] is 31.4.

`COc1ccc(C(CCCN2CCN(CCOc3cc(OC)c(OC)c(OC)c3)CC2)c2ccc(OC)cc2)cc1`: the Flu intensity in the data set listed under Homo sapiens [2] is 5.5; in the data set listed under Homo sapiens [9], 1.4. Also, the Activity result (with K562 [3]; in data set [14]) was “Non-Toxic” in each case. Besides, the Ratio IC50 was 8.8 in the data set filed under Homo sapiens [4], 2.4 in the data set filed under Homo sapiens [6] and 4.5 in the data set listed under Homo sapiens [16]. Also, the outcome in the data set on K562 [5], in the data set with K562 [8] and in the data set with K562 [15] was inactive. Further, the half-life in data set [1], in data set [11] and in data set [12] was > 4 h each time. Moreover, the inhibition entry in the data set filed under Homo sapiens [7] is “Dose-dependent effect”. In addition, the “P-gp inhibition activity call (increase in Rh-123 accumulation)” value in the data set filed under Homo sapiens [10] was “Active”. Moreover, the inhibition result in the data set with K562 [13] is “inactive”.
